In ChEMBL document CHEMBL3588757, “Structure-based design, synthesis and biological testing of piperazine-linked bis-epipodophyllotoxin etoposide analogs” (Bioorg Med Chem, 2015):

Tests used:
Assay type in all cases: functional
HL-60(TB) [1] = experiment: Cytotoxicity against human HL-60(TB) cells assessed as cell growth at 0.5 uM by SRB assay; conditions: read-out: Activity
Procedure, shortened: (§1)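 Measured in the NCI-60 human tumour cell line panel using five-dose testing. Growth was recorded at each dose for each cell line, and a GI50 was derived for each line.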

A498 = experiment: Cytotoxicity against human A498 cells assessed as cell growth at 0.005 uM by SRB assay; conditions: read-out: Activity
UO-31 [2] = experiment: Cytotoxicity against human UO31 cells assessed as cell growth at 0.005 uM by SRB assay; conditions: read-out: Activity
HOP-92 = experiment: Cytotoxicity against human HOP92 cells assessed as cell growth at 5 uM by SRB assay; conditions: read-out: Activity; procedure, shortened: as §1
NCI-H226 = experiment: Cytotoxicity against human NCI-H226 cells assessed as cell growth at 50 uM by SRB assay; conditions: read-out: Activity
TK-10 [3] = experiment: Cytotoxicity against human TK10 cells assessed as cell growth at 0.5 uM by SRB assay; conditions: read-out: Activity
CAKI-1 = experiment: Cytotoxicity against human Caki1 cells assessed as cell growth at 50 uM by SRB assay; conditions: read-out: Activity
HL-60(TB) [4] = experiment: Cytotoxicity against human HL-60(TB) cells by SRB assay; procedure, shortened: as §1
NCI-H522 = experiment: Cytotoxicity against human NCI-H522 cells by SRB assay
Procedure, shortened: (§2)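 NCI-60 panel screen; 5-dose testing giving GI50 per cell line, plus a single 10 µM one-dose test. Method details not given beyond the NCI screen.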

M14 [5] = experiment: Cytotoxicity against human M14 cells assessed as cell growth at 0.005 uM by SRB assay; conditions: read-out: Activity
SW-620 [6] = experiment: Cytotoxicity against human SW620 cells assessed as cell growth at 0.5 uM by SRB assay; conditions: read-out: Activity
SK-OV-3 = experiment: Cytotoxicity against human SKOV3 cells assessed as cell growth at 0.5 uM by SRB assay; conditions: read-out: Activity
SF-539 = experiment: Cytotoxicity against human SF539 cells assessed as cell growth at 0.05 uM by SRB assay; conditions: read-out: Activity
BT-549 = experiment: Cytotoxicity against human BT549 cells assessed as cell growth at 0.05 uM by SRB assay; conditions: read-out: Activity
UACC-257 = experiment: Cytotoxicity against human UACC257 cells assessed as cell growth at 5 uM by SRB assay; conditions: read-out: Activity
NCI-H322M [7] = experiment: Cytotoxicity against human NCI-H322M cells assessed as cell growth at 0.05 uM by SRB assay; conditions: read-out: Activity
A549 [8] = experiment: Cytotoxicity against human A549/ATCC cells assessed as cell growth at 5 uM by SRB assay; conditions: read-out: Activity
[9] = Cytotoxicity against human NCI-ADR-RES cells assessed as cell growth at 0.005 uM by SRB assay; conditions: read-out: Activity
NCI-H460 = experiment: Cytotoxicity against human NCI-H460 cells assessed as cell growth at 0.5 uM by SRB assay; conditions: read-out: Activity
A549 [10] = experiment: Cytotoxicity against human A549/ATCC cells assessed as cell growth at 0.005 uM by SRB assay; conditions: read-out: Activity
HCT-15 = experiment: Cytotoxicity against human HCT15 cells assessed as cell growth at 0.005 uM by SRB assay; conditions: read-out: Activity; procedure, shortened: as §1
SNB-19 = experiment: Cytotoxicity against human SNB19 cells assessed as cell growth at 0.005 uM by SRB assay; conditions: read-out: Activity
HCT-116 = experiment: Cytotoxicity against human HCT116 cells by SRB assay; procedure, shortened: as §1
CCRF-CEM = experiment: Cytotoxicity against human CCRF-CEM cells assessed as cell growth at 0.005 uM by SRB assay; conditions: read-out: Activity
MDA-MB-468 = experiment: Cytotoxicity against human MDA-MB-468 cells assessed as cell growth at 0.05 uM by SRB assay; conditions: read-out: Activity
NCI-H322M [11] = experiment: Cytotoxicity against human NCI-H322M cells assessed as cell growth at 5 uM by SRB assay; conditions: read-out: Activity
[12] = Cytotoxicity against human Hs578T cells by SRB assay; conditions: Hs-578T; procedure, shortened: as §1
MCF7 = experiment: Cytotoxicity against human MCF7 cells assessed as cell growth at 50 uM by SRB assay; conditions: read-out: Activity
A549 [13] = experiment: Cytotoxicity against human A549/ATCC cells assessed as cell growth at 0.5 uM by SRB assay; conditions: read-out: Activity
MOLT-4 = experiment: Cytotoxicity against human MOLT4 cells assessed as cell growth at 50 uM by SRB assay; conditions: read-out: Activity
LOX IMVI = experiment: Cytotoxicity against human LOXIMVI cells assessed as cell growth at 0.05 uM by SRB assay; conditions: read-out: Activity
NCI-H322M [14] = experiment: Cytotoxicity against human NCI-H322M cells assessed as cell growth at 0.5 uM by SRB assay; conditions: read-out: Activity
SR = experiment: Cytotoxicity against human SR cells assessed as cell growth at 50 uM by SRB assay; conditions: read-out: Activity
OVCAR-4 = experiment: Cytotoxicity against human OVCAR4 cells assessed as cell growth at 0.005 uM by SRB assay; conditions: read-out: Activity
UO-31 [15] = experiment: Cytotoxicity against human UO31 cells assessed as cell growth at 5 uM by SRB assay; conditions: read-out: Activity
M14 [16] = experiment: Cytotoxicity against human M14 cells assessed as cell growth at 50 uM by SRB assay; conditions: read-out: Activity
M14 [17] = experiment: Cytotoxicity against human M14 cells assessed as cell growth at 0.5 uM by SRB assay; conditions: read-out: Activity
SK-MEL-28 = experiment: Cytotoxicity against human SK-MEL-28 cells by SRB assay; procedure, shortened: as §2
OVCAR-8 = experiment: Cytotoxicity against human OVCAR8 cells assessed as cell growth at 0.5 uM by SRB assay; conditions: read-out: Activity
SW-620 [18] = experiment: Cytotoxicity against human SW620 cells by SRB assay; procedure, shortened: as §2
SK-MEL-5 = experiment: Cytotoxicity against human SK-MEL-5 cells by SRB assay; procedure, shortened: as §2
TK-10 [19] = experiment: Cytotoxicity against human TK10 cells assessed as cell growth at 0.05 uM by SRB assay; conditions: read-out: Activity
[20] = read-out: LC50 (the source's name)
[21] = read-out: pLC50 (the source's name) (converted)

COc1cc([C@@H]2c3cc4c(cc3[C@@H](NC(=O)CN3CCN(CCCCCCCCCCN5CCN(CC(=O)N[C@@H]6c7cc8c(cc7[C@@H](c7cc(OC)c(O)c(OC)c7)[C@H]7C(=O)OC[C@@H]76)OCO8)CC5)CC3)[C@H]3COC(=O)[C@H]23)OCO4)cc(OC)c1O
growth at 0.5 µM (HL-60(TB) [1]): 15%
growth at 0.005 µM (A498): 73%
growth at 0.005 µM (UO-31 [2]): 86%
growth at 5 µM (HOP-92): -9%
growth at 50 µM (NCI-H226): -95%
growth at 0.5 µM (TK-10 [3]): 96%
growth at 50 µM (CAKI-1): -97%
GI50 (HL-60(TB) [4]; read-out: GI50): 0.113 µM
CC50 (HL-60(TB) [4]; [20]): > 50 µM
TGI (HL-60(TB) [4]; read-out: TGI): 0.901 µM
GI50 (HL-60(TB) [4]; read-out: pGI50 (converted)): 0.112 µM
CC50 (HL-60(TB) [4]; [21]): > 50.1 µM
TGI (HL-60(TB) [4]; read-out: pTGI (converted)): 0.891 µM
GI50 (NCI-H522; read-out: GI50): 0.032 µM
CC50 (NCI-H522; [20]): 4.38 µM
TGI (NCI-H522; read-out: TGI): 0.797 µM
GI50 (NCI-H522; read-out: pGI50 (converted)): 0.0324 µM
CC50 (NCI-H522; [21]): 4.37 µM
TGI (NCI-H522; read-out: pTGI (converted)): 0.794 µM
growth at 0.005 µM (M14 [5]): 94%
growth at 0.5 µM (SW-620 [6]): 46%
growth at 0.5 µM (SK-OV-3): 52%
growth at 0.05 µM (SF-539): 74%
growth at 0.05 µM (BT-549): 87%
growth at 5 µM (UACC-257): -97%
growth at 0.05 µM (NCI-H322M [7]): 92%
growth at 5 µM (A549 [8]): -29%
growth at 0.005 µM [9]: 97%
growth at 0.5 µM (NCI-H460): 94%
growth at 0.005 µM (A549 [10]): 74%
growth at 0.005 µM (HCT-15): 99%
growth at 0.005 µM (SNB-19): 99%
GI50 (HCT-116; read-out: GI50): 1 µM
CC50 (HCT-116; [20]): 46.5 µM
TGI (HCT-116; read-out: TGI): 3.46 µM
GI50 (HCT-116; read-out: pGI50 (converted)): 1 µM
CC50 (HCT-116; [21]): 46.8 µM
TGI (HCT-116; read-out: pTGI (converted)): 3.47 µM
growth at 0.005 µM (CCRF-CEM): 97%
growth at 0.05 µM (MDA-MB-468): 99%
growth at 5 µM (NCI-H322M [11]): -42%
GI50 ([12]; read-out: GI50): 2.8 µM
CC50 [12, 20]: > 50 µM
TGI ([12]; read-out: TGI): 22.2 µM
GI50 ([12]; read-out: pGI50 (converted)): 2.82 µM
CC50 [12, 21]: > 50.1 µM
TGI ([12]; read-out: pTGI (converted)): 22.4 µM
growth at 50 µM (MCF7): -60%
growth at 0.5 µM (A549 [13]): 9%
growth at 50 µM (MOLT-4): -100%
growth at 0.05 µM (LOX IMVI): 56%
growth at 0.5 µM (NCI-H322M [14]): 45%
growth at 50 µM (SR): -12%
growth at 0.005 µM (OVCAR-4): 98%
growth at 5 µM (UO-31 [15]): -13%
growth at 50 µM (M14 [16]): -49%
growth at 0.5 µM (M14 [17]): 65%
GI50 (SK-MEL-28; read-out: GI50): 6.2 µM
CC50 (SK-MEL-28; [20]): 29.8 µM
TGI (SK-MEL-28; read-out: TGI): 13.6 µM
GI50 (SK-MEL-28; read-out: pGI50 (converted)): 6.17 µM
CC50 (SK-MEL-28; [21]): 29.5 µM
TGI (SK-MEL-28; read-out: pTGI (converted)): 13.5 µM
growth at 0.5 µM (OVCAR-8): 51%
GI50 (SW-620 [18]; read-out: GI50): 0.372 µM
CC50 (SW-620 [18]; [20]): 3.38 µM
TGI (SW-620 [18]; read-out: TGI): 1.33 µM
GI50 (SW-620 [18]; read-out: pGI50 (converted)): 0.372 µM
CC50 (SW-620 [18]; [21]): 3.8 µM
TGI (SW-620 [18]; read-out: pTGI (converted)): 1.32 µM
GI50 (SK-MEL-5; read-out: GI50): 5.24 µM
CC50 (SK-MEL-5; [20]): 35.4 µM
TGI (SK-MEL-5; read-out: TGI): 13.6 µM
GI50 (SK-MEL-5; read-out: pGI50 (converted)): 5.25 µM
CC50 (SK-MEL-5; [21]): 35.5 µM
TGI (SK-MEL-5; read-out: pTGI (converted)): 13.5 µM
growth at 0.05 µM (TK-10 [19]): 91%
